Source: ChEMBL document CHEMBL2151002 (J Med Chem, 2012)
Activity calls are given as the source filed them. The rule behind the calls is not given here.

Legend:
[1] = tested on: Radical scavenging activity; assay: Antioxidant activity assessed as DPPH radical scavenging activity; assay type: functional
In short: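 Methanolic compound solutions (20–250 µM) mixed 1:1 with 200 µM methanolic DPPH and shaken at 30 °C for 20 min. Absorbance read at 517 nm. Controls were DPPH plus methanol; methanol alone served as background. % scavenging = (A control − A sample)/A control × 100, giving IC50.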

D(3) dopamine receptor [2] = molecular target: D(3) dopamine receptor (Rattus norvegicus, UniProt P19020); assay: Displacement of [3H]spiroperidol from rat cloned dopamine D3 receptor expressed in HEK293 cells; assay type: cell-based
Chain of D(3) dopamine receptor (Rattus norvegicus, UniProt P19020) (P19020 whole entry): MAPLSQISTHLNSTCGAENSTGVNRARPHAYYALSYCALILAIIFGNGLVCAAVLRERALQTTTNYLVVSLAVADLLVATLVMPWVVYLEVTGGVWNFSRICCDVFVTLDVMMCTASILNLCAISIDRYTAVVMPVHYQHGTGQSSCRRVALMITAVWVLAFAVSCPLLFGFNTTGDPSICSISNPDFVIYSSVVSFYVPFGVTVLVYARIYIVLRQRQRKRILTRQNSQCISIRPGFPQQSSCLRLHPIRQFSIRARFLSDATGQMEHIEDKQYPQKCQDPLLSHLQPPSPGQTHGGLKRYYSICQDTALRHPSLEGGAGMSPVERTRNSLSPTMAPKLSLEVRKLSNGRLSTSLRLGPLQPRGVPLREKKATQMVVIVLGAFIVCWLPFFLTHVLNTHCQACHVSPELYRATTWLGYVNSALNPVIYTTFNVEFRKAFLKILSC

D(2) dopamine receptor [3] = molecular target: D(2) dopamine receptor (Rattus norvegicus, UniProt P61169); assay: Displacement of [3H]spiroperidol from rat cloned dopamine D2L receptor expressed in HEK293 cells; assay type: cell-based
Chain of D(2) dopamine receptor (Rattus norvegicus, UniProt P61169) (P61169 whole entry): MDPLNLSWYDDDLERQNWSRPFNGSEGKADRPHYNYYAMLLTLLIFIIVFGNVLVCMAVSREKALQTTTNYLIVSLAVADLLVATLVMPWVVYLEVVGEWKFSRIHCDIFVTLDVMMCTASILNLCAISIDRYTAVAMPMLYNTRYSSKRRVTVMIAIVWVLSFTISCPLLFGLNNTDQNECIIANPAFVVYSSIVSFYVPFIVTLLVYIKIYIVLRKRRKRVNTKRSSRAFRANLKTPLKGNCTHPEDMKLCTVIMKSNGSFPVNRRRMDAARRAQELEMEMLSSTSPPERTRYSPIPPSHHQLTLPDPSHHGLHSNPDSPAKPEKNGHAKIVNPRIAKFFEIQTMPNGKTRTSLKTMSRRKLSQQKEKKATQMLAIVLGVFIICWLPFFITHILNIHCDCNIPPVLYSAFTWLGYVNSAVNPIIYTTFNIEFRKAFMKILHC

Rattus norvegicus [4] = organism: Rattus norvegicus; assay: Selectivity ratio of Ki for rat cloned dopamine D2L receptor to Ki for rat cloned dopamine D3 receptor
D(3) dopamine receptor [5] = molecular target: D(3) dopamine receptor (Homo sapiens, UniProt P35462); assay: Agonist activity at human cloned dopamine D3 receptor expressed in CHO cells by [35S]GTPgammaS binding assay; assay type: functional, cell-based
Chain of D(3) dopamine receptor (Homo sapiens, UniProt P35462) (P35462 whole entry): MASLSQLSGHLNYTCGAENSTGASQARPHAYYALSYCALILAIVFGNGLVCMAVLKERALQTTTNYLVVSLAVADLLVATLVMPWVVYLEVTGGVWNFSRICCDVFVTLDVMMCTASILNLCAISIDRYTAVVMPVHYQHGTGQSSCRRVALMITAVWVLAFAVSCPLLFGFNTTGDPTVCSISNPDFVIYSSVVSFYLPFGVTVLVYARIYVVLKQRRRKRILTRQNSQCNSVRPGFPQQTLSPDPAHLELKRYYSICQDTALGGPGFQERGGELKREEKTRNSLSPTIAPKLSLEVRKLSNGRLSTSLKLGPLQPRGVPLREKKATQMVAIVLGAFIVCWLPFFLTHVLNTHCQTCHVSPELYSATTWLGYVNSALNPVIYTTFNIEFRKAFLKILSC

D(2) dopamine receptor [6] = molecular target: T1, D(2) dopamine receptor (Homo sapiens, UniProt P14416); assay: Agonist activity at human cloned dopamine D2 receptor expressed in CHO cells by [35S]GTPgammaS binding assay; assay type: functional, cell-based
T1 sequence (P14416 whole entry): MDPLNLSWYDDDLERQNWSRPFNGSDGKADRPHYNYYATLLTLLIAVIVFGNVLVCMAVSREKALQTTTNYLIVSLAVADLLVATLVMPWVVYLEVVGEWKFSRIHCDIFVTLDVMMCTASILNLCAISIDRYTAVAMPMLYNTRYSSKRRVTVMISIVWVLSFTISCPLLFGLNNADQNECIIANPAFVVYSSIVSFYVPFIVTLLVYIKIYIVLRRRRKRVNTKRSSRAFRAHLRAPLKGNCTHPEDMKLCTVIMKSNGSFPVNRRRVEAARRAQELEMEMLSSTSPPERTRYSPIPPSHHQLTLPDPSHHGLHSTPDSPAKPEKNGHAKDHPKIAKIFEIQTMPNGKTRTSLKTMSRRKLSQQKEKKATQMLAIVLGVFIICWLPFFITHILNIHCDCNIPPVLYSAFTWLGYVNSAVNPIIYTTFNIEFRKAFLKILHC

D(2) dopamine receptor [7] = molecular target: T1, D(2) dopamine receptor; assay: Agonist activity at human cloned dopamine D2 receptor expressed in CHO cells by [35S]GTPgammaS binding assay relative to dopamine; assay type: functional, cell-based
Rattus norvegicus [8] = assay: Reversal of reserpine-induced akinesia in Sprague-Dawley rat at 5 umol/kg, sc administered 18 hrs post reserpine challenge measured for 6 hrs; assay type: functional, organism-based
Rattus norvegicus [9] = assay: Reversal of reserpine-induced akinesia in Sprague-Dawley rat at 10 umol/kg, sc administered 18 hrs post reserpine challenge measured for 6 hrs; assay type: functional, organism-based

Ki (D(3) dopamine receptor [2]) [nM] | Ki (D(2) dopamine receptor [3]) [nM] | Ratio Ki (Rattus norvegicus [4]) | SMILES | also measured
4.59 | 852 | – | CCCN(CCN1CCN(C(=O)c2cc3ccccc3[nH]2)CC1)C1CCc2nc(N)sc2C1 (racemic) | Activity [1]: Dose-dependent effect
48.2 | 1320 | 27.3 | CCCN(CCN1CCN(C(=O)c2c[nH]c3ccccc23)CC1)[C@@H]1CCc2nc(N)sc2C1 | –
1.74 | – | – | CCCN(CCCCN1CCN(C(=O)c2cc3ccccc3[nH]2)CC1)C1CCc2nc(N)sc2C1 (racemic) | –
5.48 | 183 | 33.4 | CCCN(CCN1CCN(Cc2cc3ccccc3[nH]2)CC1)C1CCc2c(O)cccc2C1 (configuration not stated) | –
4.1 | 1240 | 303 | CCCN(CCN1CCN(C(=O)c2ccc3[nH]ccc3c2)CC1)C1CCc2nc(N)sc2C1 (racemic) | Activity [1]: Dose-dependent effect
2.78 | 928 | 334 | CCCN(CCCN1CCN(C(=O)c2cc3ccccc3[nH]2)CC1)C1CCc2nc(N)sc2C1 (racemic) | –
54.1 | 2560 | – | CCCN(CCN1CCN(C(=O)c2cc3ccccc3[nH]2)CC1)[C@@H]1CCc2nc(N)sc2C1 | –
1.09 | 902 | 828 | CCCN(CCN1CCN(C(=O)c2c[nH]c3ccccc23)CC1)[C@H]1CCc2nc(N)sc2C1 | EC50 (D(3) dopamine receptor [5]): 0.87 nM; EC50 (D(2) dopamine receptor [6]): 86.4 nM; Emax (D(2) dopamine receptor [7]): 91.6%
– | – | – | CCCN(CCC)CCc1cccc2c1CC(=O)N2 | Activity (Rattus norvegicus [8]): Active
3.2 | 82.1 | 25.6 | CCCN(CCN1CCN(Cc2c[nH]c3ccccc23)CC1)C1CCc2c(O)cccc2C1 (configuration not stated) | –
52.8 | 2630 | 49.7 | CCCN(CCN1CCN(C(=O)c2ccc3[nH]ccc3c2)CC1)[C@@H]1CCc2nc(N)sc2C1 | –
– | – | – | O=C1O[C@H]([C@@H](O)CO)C(O)=C1O [ASCORBIC ACID] | Activity [1]: Dose-dependent effect; IC50 [1]: 24900 nM
8.07 | 132 | 16.4 | CCCN(CCN1CCN(Cc2ccc3[nH]ccc3c2)CC1)C1CCc2nc(N)sc2C1 (configuration not stated) | –
2.19 | 39 | 17.8 | CCCN(CCN1CCN(c2ccc3[nH]ccc3c2)CC1)[C@H]1CCc2nc(N)sc2C1 | EC50 (D(3) dopamine receptor [5]): 1.26 nM; EC50 (D(2) dopamine receptor [6]): 2.96 nM; Activity (Rattus norvegicus [8]): Active; Emax (D(2) dopamine receptor [7]): 107%
4.17 | 1500 | 360 | CCCN(CCN1CCN(C(=O)c2c[nH]c3ccccc23)CC1)C1CCc2nc(N)sc2C1 (racemic) | Activity [1]: Dose-dependent effect
1.84 | 1070 | – | CCCN(CCN1CCN(C(=O)c2cc3ccccc3[nH]2)CC1)[C@H]1CCc2nc(N)sc2C1 | EC50 (D(3) dopamine receptor [5]): 0.26 nM; Activity (Rattus norvegicus [9]): inactive; Emax (D(2) dopamine receptor [7]): 101%
1.4 | 1030 | 736 | CCCN(CCN1CCN(C(=O)c2ccc3[nH]ccc3c2)CC1)[C@H]1CCc2nc(N)sc2C1 | EC50 (D(3) dopamine receptor [5]): 0.56 nM; EC50 (D(2) dopamine receptor [6]): 70.7 nM; Activity (Rattus norvegicus [9]): inactive; Emax (D(2) dopamine receptor [7]): 107%
10.4 | 76.4 | 7.3 | CCCN(CCN1CCN(c2ccc3[nH]ccc3c2)CC1)C1CCc2c(O)cccc2C1 (configuration not stated) | –
16.8 | 1080 | 64.2 | CCCN(CCN1CCN(C(=O)c2c[nH]c3ccc(O)cc23)CC1)C1CCc2nc(N)sc2C1 (configuration not stated) | –
15.9 | 134 | 8.46 | CCCN(CCN1CCN(c2ccc3[nH]ccc3c2)CC1)[C@@H]1CCc2nc(N)sc2C1 | –
– | – | – | CCCN(CCN1CCN(c2ccc(-c3ccccc3)cc2)CC1)[C@H]1CCc2nc(N)sc2C1 | EC50 (D(3) dopamine receptor [5]): 1.51 nM; EC50 (D(2) dopamine receptor [6]): 33.1 nM; Emax (D(2) dopamine receptor [7]): 104%
4.17 | 269 | 64.5 | CCCN(CCN1CCN(Cc2ccc3[nH]ccc3c2)CC1)C1CCc2c(O)cccc2C1 (configuration not stated) | –
1.92 | 46.7 | 24.3 | CCCN(CCN1CCN(c2ccc3[nH]ccc3c2)CC1)C1CCc2nc(N)sc2C1 (racemic) | Activity [1]: Dose-dependent effect; IC50 [1]: 14500 nM
– | – | 121 | CCCN(CCN1CCN(c2nccc3ccccc23)CC1)[C@H]1CCc2nc(N)sc2C1 | EC50 (D(3) dopamine receptor [5]): 0.82 nM
